Measured values collected from several papers.
Compare with care: the assays were run in different laboratories.
Target: Sodium-dependent serotonin transporter (SLC6A4, Homo sapiens, UniProt P31645)

SMILES | test | setting | measurement | value
CCn1c(-c2nc3cc(C(=O)N4CCC[C@@H](N)C4)cc(OC)c3n2C)cc2cccnc21 | transporter uptake |  | IC50 | 39.8 µM
CC(C)c1nc2cc(OCCCCN3CCN(c4cccc5c4OCCO5)CC3)ccc2s1 | ligand displacement, radioligand |  | Ki | 0.33 µM
CCCOC(=O)[C@@]12C[C@@H]1[C@@H](n1cnc3c(NC)nc(C#Cc4ccc(Cl)s4)nc31)[C@H](O)[C@@H]2O | ligand displacement, radioligand | cell membranes | Ki | > 10 µM
Cc1ccc2cccc(N3CCN(CCCCOc4ccc5sc(C(C)C)nc5c4)CC3)c2n1 | ligand displacement, radioligand |  | Ki | 0.48 µM
CCCCN1CCC(COC(=O)c2ccc(N)c(OCF)c2)CC1 | cell-free assay, radioligand |  | Ki | > 10 µM
CCC(C)C(=O)[C@]12C(=O)[C@](CC=C(C)C)(C[C@H](CC=C(C)C)[C@@]1(C)CCC=C(C)C)C(=O)C(CC=C(C)C)=C2O (stereo partly shown) | ligand displacement, radioligand | cell membranes | Ki | 34 µM
CC(=O)N1C[C@H](CCN2CCC(c3c[nH]c4cc(Cl)ccc34)CC2)c2ccccc21 | ligand displacement, radioligand | cell membranes | IC50 | 0.36 µM
CNc1nc2cc(OCCCCN3CCC(c4cccc(Cl)c4Cl)CC3)ccc2s1 | ligand displacement, radioligand |  | Ki | 0.062 µM
CCn1c(-c2nc3ccc(C(=O)N4CCCC(N)C4)cc3n2C)cc2ccccc21 (stereo not shown) | transporter uptake |  | IC50 | 20 µM
CCN(CC)c1ccc(C2Nc3ccc(C(=O)c4ccccc4)cc3NC3=C2C(=O)CC(C)(C)C3)cc1 (stereo not shown) | cell-free assay, radioligand |  | Ki | > 10 µM
